Test results from ChEMBL document CHEMBL4368872, “Synthesis and anticonvulsant activity of phenoxyacetyl derivatives of amines, including aminoalkanols and amino acids” (Medchemcomm, 2018).
The source made the active and inactive calls. No cut-off for these calls is given here.

Experiments:
[1] = Neurotoxicity in Sprague-Dawley rat at 30 mg/kg, po measured after 4 hrs by rotarod test; type: toxicity, organism-based; conditions: in vivo
How it was run: (§1)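 Rat neurotoxicity after i.p. or p.o. dosing was scored as animals impaired / animals tested at each time point. For p.o. dosing, TD50 was obtained by probit analysis.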

[2] = Neurotoxicity in Sprague-Dawley rat at 30 mg/kg, po measured after 2 hrs by rotarod test; type: toxicity, organism-based; conditions: in vivo; how it was run: as §1
Mus musculus [3] = test: Anticonvulsant activity in CF-1 mouse model of maximal electroshock-induced seizure assessed as suppression of tonic hind limb extension at 100 mg/kg, ip measured at 0.5 hrs post dose; type: functional, organism-based
How it was run: (§2)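 Mice dosed i.p. and given maximal electroshock at 50 mA. Read-out is protection, reported as number protected / number tested at 0.25, 0.5, 1 and 4 h after dosing.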

Mus musculus [4] = test: Anticonvulsant activity in CF-1 mouse model of maximal electroshock-induced seizure assessed as suppression of tonic hind limb extension at 300 mg/kg, ip measured at 0.5 hrs post dose; type: functional, organism-based; how it was run: as §2
Mus musculus [5] = test: Anticonvulsant activity in CF-1 mouse model of maximal electroshock-induced seizure assessed as suppression of tonic hind limb extension at 100 mg/kg, ip measured at 1 hr post dose; type: functional, organism-based; how it was run: as §2
Mus musculus [6] = test: Anticonvulsant activity in CF-1 mouse model of maximal electroshock-induced seizure assessed as suppression of tonic hind limb extension at 300 mg/kg, ip measured at 4 hrs post dose; type: functional, organism-based; how it was run: as §2
Mus musculus [7] = test: Anticonvulsant activity in CF-1 mouse model of subcutaneous pentylenetetrazole-induced seizure assessed as reduction in convulsions at 30 mg/kg, ip measured at 0.5 hrs post dose; type: functional, organism-based
How it was run: (§3)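 Mice dosed i.p., then given pentylenetetrazole 85 mg/kg in 0.9% NaCl s.c. into the posterior midline of the neck. Seizures watched for at least 30 min. Scored as protected / tested at 0.5 and 4 h.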

Mus musculus [8] = test: Anticonvulsant activity in CF-1 mouse model of subcutaneous pentylenetetrazole-induced seizure assessed as reduction in convulsions at 100 mg/kg, ip measured at 0.5 hrs post dose; type: functional, organism-based; how it was run: as §3
Mus musculus [9] = test: Anticonvulsant activity in CF-1 mouse model of subcutaneous pentylenetetrazole-induced seizure assessed as reduction in convulsions at 300 mg/kg, ip measured at 4 hrs post dose; type: functional, organism-based; how it was run: as §3
[10] = Neurotoxicity in CF-1 mouse at 30 mg/kg, ip measured after 0.5 hrs by rotarod test; type: toxicity, organism-based; conditions: in vivo
How it was run: (§4)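 Mice dosed i.p. were placed on a 1 in. knurled rod turning at 6 rpm. Toxicity was scored as failure to keep balance for at least 1 min, i.e. falling off three or more times. Results are reported as animals showing toxicity / animals tested at each time point.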

[11] = Neurotoxicity in CF-1 mouse at 100 mg/kg, ip measured after 0.5 hrs by rotarod test; type: toxicity, organism-based; conditions: in vivo; how it was run: as §4
[12] = Neurotoxicity in CF-1 mouse at 100 mg/kg, ip measured after 4 hrs by rotarod test; type: toxicity, organism-based; conditions: in vivo; how it was run: as §4
[13] = Neurotoxicity in CF-1 mouse at 300 mg/kg, ip measured after 4 hrs by rotarod test; type: toxicity, organism-based; conditions: in vivo; how it was run: as §4
Rattus norvegicus = test: Anticonvulsant activity in Sprague-Dawley rat model of maximal electroshock-induced seizure assessed as suppression of tonic hind limb extension at 30 mg/kg, po measured at 2 hrs post dose; type: functional, organism-based
How it was run: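 Rats given 30 mg/kg p.o. and tested by maximal electroshock at 150 mA. Scored as number protected / number tested (4 per group) at 0.25, 0.5, 1, 2 and 4 h after dosing.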

[14] = Neurotoxicity in Sprague-Dawley rat at 30 mg/kg, po measured after 0.25 hrs by rotarod test; type: toxicity, organism-based; conditions: in vivo; how it was run: as §1
[15] = Half life in rat liver microsomes at 20 uM preincubated for 15 mins followed by NADPH generating system addition and measured by LC-MS/MS analysis; type: ADME, Microsome
How it was run: (§5)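 Test compound at 20 µM preincubated 15 min with male rat liver microsomes (0.4 mg ml⁻¹) in 100 mM potassium phosphate, pH 7.4. Started with NADP⁺ (3.4 mM), glucose 6-phosphate (7.7 mM) and G6PDH (0.6 U ml⁻¹). Run 5–60 min at 37 °C in duplicate, stopped with cold perchloric acid plus internal standard, supernatant analysed by LC-MS/MS. Half-life and Cl_int derived by literature methods.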

[16] = Intrinsic clearance in rat liver microsomes at 20 uM preincubated for 15 mins followed by NADPH generating system addition and measured after 5 to 60 mins by LC-MS/MS analysis; type: ADME, Microsome; conditions: read-out: CLH; how it was run: as §5
[17] = Mutagenicity in Salmonella typhimurium TA1535 assessed as mutagenicity index at 50 to 500 ug/plate preincubated for 30 mins followed by top agar addition and measured after 48 hrs in presence of liver S9 fraction by Ames test; type: toxicity, subcellular; conditions: salmonella enterica subsp. enterica serovar typhimurium, s9, 48 h
How it was run: (§6)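 Ames plate incorporation in S. typhimurium TA100 or TA1535, with or without S9. Overnight culture, compound in DMSO (50–500 µg per plate) and buffer or S9 mix preincubated 30 min at 37 °C, then top agar on glucose minimal agar. Incubated 48 h at 37 °C, revertants counted in triplicate. Vehicle negative control; NaN3 (−S9) and 2AA (+S9) positive controls. MI = revertants with compound / negative-control revertants; MI ≥ 2 with dose-response counts as positive.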

[18] = Mutagenicity in Salmonella typhimurium TA1535 assessed as mutagenicity index at 50 to 500 ug/plate preincubated for 30 mins followed by top agar addition and measured after 48 hrs in absence of liver S9 fraction by Ames test; type: toxicity; conditions: salmonella enterica subsp. enterica serovar typhimurium, s9, 48 h; how it was run: as §6
Salmonella typhimurium [19] = test: Antimutagenic activity against Salmonella typhimurium TA100 assessed as inhibition of NaN3-induced mutation at 500 ug/plate preincubated for 30 mins followed by top agar addition and measured after 48 hrs in presence of liver S9 fraction by Ames test relative to control; type: organism-based; conditions: salmonella enterica subsp. enterica serovar typhimurium, s9, 48 h
Salmonella typhimurium [20] = test: Antimutagenic activity against Salmonella typhimurium TA100 assessed as inhibition of NaN3-induced mutation at 250 ug/plate preincubated for 30 mins followed by top agar addition and measured after 48 hrs in presence of liver S9 fraction by Ames test relative to control; type: organism-based; conditions: salmonella enterica subsp. enterica serovar typhimurium, s9, 48 h
Salmonella typhimurium [21] = test: Antimutagenic activity against Salmonella typhimurium TA100 assessed as inhibition of NaN3-induced mutation at 100 ug/plate preincubated for 30 mins followed by top agar addition and measured after 48 hrs in presence of liver S9 fraction by Ames test relative to control; type: organism-based; conditions: salmonella enterica subsp. enterica serovar typhimurium, s9, 48 h
Salmonella typhimurium [22] = test: Antimutagenic activity against Salmonella typhimurium TA100 assessed as inhibition of NaN3-induced mutation at 50 ug/plate preincubated for 30 mins followed by top agar addition and measured after 48 hrs in presence of liver S9 fraction by Ames test relative to control; type: organism-based; conditions: salmonella enterica subsp. enterica serovar typhimurium, s9, 48 h
Salmonella typhimurium [23] = test: Antimutagenic activity against Salmonella typhimurium TA1535 assessed as inhibition of NaN3-induced mutation at 500 ug/plate preincubated for 30 mins followed by top agar addition and measured after 48 hrs in presence of liver S9 fraction by Ames test relative to control; type: organism-based; conditions: salmonella enterica subsp. enterica serovar typhimurium, s9, 48 h
Salmonella typhimurium [24] = test: Antimutagenic activity against Salmonella typhimurium TA1535 assessed as inhibition of NaN3-induced mutation at 100 ug/plate preincubated for 30 mins followed by top agar addition and measured after 48 hrs in presence of liver S9 fraction by Ames test relative to control; type: organism-based; conditions: salmonella enterica subsp. enterica serovar typhimurium, s9, 48 h
Salmonella typhimurium [25] = test: Antimutagenic activity against Salmonella typhimurium TA1535 assessed as inhibition of NaN3-induced mutation at 50 ug/plate preincubated for 30 mins followed by top agar addition and measured after 48 hrs in presence of liver S9 fraction by Ames test relative to control; type: organism-based; conditions: salmonella enterica subsp. enterica serovar typhimurium, s9, 48 h

SMILES	Activity [1]	Activity [2]	Activity (Mus musculus [3])	Activity (Mus musculus [4])	Activity (Mus musculus [5])	Activity (Mus musculus [6])	Activity (Mus musculus [7])	Activity (Mus musculus [8])	Activity (Mus musculus [9])	Activity [10]	Activity [11]	Activity [12]	Activity [13]	Activity (Rattus norvegicus)	Activity [14]	half-life at 20 µM [15] [h]	microsomal CLint at 20 µM [16] [µL/min/mg]	Activity index [17]	Activity index [18]	inhibition (INH) (Salmonella typhimurium [19]) [%]	further results
CCC(O)CNC(=O)COc1c(C)cccc1C (configuration not stated)	Non-Toxic	Non-Toxic	inactive	Active	inactive	inactive	inactive	inactive	inactive	Non-Toxic	Non-Toxic	Non-Toxic	Non-Toxic	inactive	Non-Toxic	0.507	57	0.7 to 1.7	0.7 to 1.7	47	inhibition (INH) (Salmonella typhimurium [20]): 11%; inhibition (INH) (Salmonella typhimurium [21]): 26%; inhibition (INH) (Salmonella typhimurium [22]): 21%; inhibition (INH) (Salmonella typhimurium [23]): 27%; inhibition (INH) (Salmonella typhimurium [24]): 51%; inhibition (INH) (Salmonella typhimurium [25]): 42%
Cc1cccc(C)c1OCC(=O)N[C@H](C)CO	Non-Toxic	Non-Toxic	inactive	Active	inactive	inactive	inactive	inactive	inactive	Non-Toxic	Non-Toxic	Non-Toxic	Non-Toxic	inactive	Non-Toxic	3.04	9.5	0.7 to 1.7	0.7 to 1.7	40	inhibition (INH) (Salmonella typhimurium [20]): 38%; inhibition (INH) (Salmonella typhimurium [21]): 43%; inhibition (INH) (Salmonella typhimurium [22]): 57%; inhibition (INH) (Salmonella typhimurium [23]): 31%; inhibition (INH) (Salmonella typhimurium [24]): 43%; inhibition (INH) (Salmonella typhimurium [25]): 29%
